ChEMBL document CHEMBL1153025, “Triterpene glycosides from the underground parts of Caulophyllum thalictroides” (J Nat Prod, 2009)
≈ marks a conversion by molar mass, not a printed value.

test system: HL-60; experiment: Cytotoxicity against human HL60 cells after 72 hrs by MTT assay; format: functional, cell-based; conditions: HL-60, 72 h
Method in brief: (§1)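 HL-60 (JCRB 0085) cells in RPMI 1640 with 10% FBS, L-glutamine, penicillin G and streptomycin, seeded at 4 × 10^4 cells/mL, preincubated 24 h at 37 °C in 5% CO2. Sample added in EtOH-H2O (1:1) to final 0.1-20 µg/mL; vehicle in controls. After 72 h, MTT 4 h, centrifuged, formazan dissolved in DMSO. Mean ± SEM of three experiments in triplicate.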

Structure (SMILES) | IC50
CC1(C)CC[C@]2(C(=O)O)[C@H](O)C[C@]3(C)C(=CC[C@@H]4[C@@]5(C)CC[C@H](O[C@@H]6OC[C@H](O)[C@H](O)[C@H]6O)C(C)(C)[C@@H]5CC[C@]43C)[C@@H]2C1 | 5.6 µg/mL (≈ 9.26 µM)
CC1(C)CC[C@]2(C(=O)O)[C@H](O)C[C@]3(C)C(=CC[C@@H]4[C@@]5(C)CC[C@H](O[C@@H]6OC[C@H](O)[C@H](O)[C@H]6O[C@@H]6O[C@H](CO)[C@@H](O)[C@H](O)[C@H]6O)C(C)(C)[C@@H]5CC[C@]43C)[C@@H]2C1 | 11.8 µg/mL (≈ 15.4 µM)
CC1(C)CC[C@]2(C(=O)O)CC[C@]3(C)C(=CC[C@@H]4[C@@]5(C)CC[C@H](O[C@@H]6OC[C@H](O)[C@H](O)[C@H]6O)[C@@](C)(C=O)[C@@H]5CC[C@]43C)[C@@H]2C1 | 4.8 µg/mL (≈ 7.96 µM)
COc1cc([C@@H]2c3cc4c(cc3[C@@H](O[C@@H]3O[C@@H]5CO[C@@H](C)O[C@H]5[C@H](O)[C@H]3O)[C@H]3COC(=O)[C@H]23)OCO4)cc(OC)c1O [ETOPOSIDE] | 0.26 µg/mL (≈ 0.442 µM)
CC1(C)CC[C@]2(C(=O)O)CC[C@]3(C)C(=CC[C@@H]4[C@@]5(C)CC[C@H](O[C@@H]6OC[C@H](O)[C@H](O)[C@H]6O)C(C)(CO)[C@@H]5CC[C@]43C)[C@@H]2C1 (stereo partly drawn) | 12.5 µg/mL (≈ 20.7 µM)
CC1(C)CC[C@]2(C(=O)O)CC[C@]3(C)C(=CC[C@@H]4[C@@]5(C)CC[C@H](O[C@@H]6OC[C@H](O)[C@H](O)[C@H]6O[C@@H]6O[C@H](CO)[C@@H](O)[C@H](O)[C@H]6O)[C@@](C)(CO)[C@@H]5CC[C@]43C)[C@@H]2C1 | 15.9 µg/mL (≈ 20.7 µM)
CC1(C)CC[C@]2(C(=O)O)CC[C@]3(C)C(=CC[C@@H]4[C@@]5(C)CC[C@H](O[C@@H]6OC[C@H](O)[C@H](O)[C@H]6O)C(C)(C)[C@@H]5CC[C@]43C)[C@@H]2C1 | 3.4 µg/mL (≈ 5.77 µM)
CC1(C)CC[C@]2(C(=O)O)CC[C@]3(C)C(=CC[C@@H]4[C@@]5(C)CC[C@H](O[C@@H]6OC[C@H](O)[C@H](O)[C@H]6O[C@@H]6O[C@H](CO)[C@@H](O)[C@H](O)[C@H]6O)C(C)(C)[C@@H]5CC[C@]43C)[C@@H]2C1 | 10.8 µg/mL (≈ 14.4 µM)

test system: HL-60; experiment: Cytotoxicity against human HL60 cells up to 20 ug/ml after 72 hrs by MTT assay; format: functional, cell-based; conditions: not given; method in brief: as §1

Structure (SMILES) | Activity
C[C@@H]1O[C@@H](O[C@H]2[C@H](O)[C@@H](O)[C@H](OC[C@H]3O[C@@H](OC(=O)[C@]45CCC(C)(C)C[C@H]4C4=CC[C@@H]6[C@@]7(C)CC[C@H](O[C@@H]8OC[C@H](O)[C@H](O)[C@H]8O)[C@@](C)(CO)[C@@H]7CC[C@@]6(C)[C@]4(C)C[C@H]5O)[C@H](O)[C@@H](O)[C@@H]3O)O[C@@H]2CO)[C@H](O)[C@H](O)[C@H]1O | Not toxic
CC1(C)CC[C@@]23C(=O)O[C@]4([C@@H]2C1)[C@H]1O[C@H]1[C@@H]1[C@@]2(C)CC[C@H](O[C@@H]5OC[C@H](O)[C@H](O)[C@H]5O)[C@@](C)(CO)[C@@H]2CC[C@@]1(C)[C@]4(C)C[C@H]3O | Not toxic
C[C@@H]1O[C@@H](O[C@H]2[C@H](O)[C@@H](O)[C@H](OC[C@H]3O[C@@H](OC(=O)[C@]45CCC(C)(C)C[C@H]4C4=CC[C@@H]6[C@@]7(C)CC[C@H](O[C@@H]8OC[C@H](O)[C@H](O)[C@H]8O)[C@@](C)(CO)[C@@H]7CC[C@@]6(C)[C@]4(C)CC5)[C@H](O)[C@@H](O)[C@@H]3O)O[C@@H]2CO)[C@H](O)[C@H](O)[C@H]1O | Not toxic
C[C@H]1[C@@H]2[C@H]3CC[C@@H]4[C@@]5(C)CC[C@H](O[C@@H]6OC[C@H](O)[C@H](O)[C@H]6O[C@@H]6O[C@H](CO)[C@@H](O)[C@H](O)[C@H]6O)C(C)(C)[C@@H]5CC[C@@]4(C)[C@]3(C)CC[C@@]23CC[C@]1(C)OC3=O | Not toxic
CC1(C)CC[C@]2(C(=O)O[C@@H]3O[C@H](CO[C@@H]4O[C@H](CO)[C@@H](O)[C@H](O)[C@H]4O)[C@@H](O)[C@H](O)[C@H]3O)[C@H](O)C[C@]3(C)C(=CC[C@@H]4[C@@]5(C)CC[C@H](O[C@@H]6OC[C@H](O)[C@H](O)[C@H]6O)[C@@](C)(CO)[C@@H]5CC[C@]43C)[C@@H]2C1 | Not toxic
CC1(C)CC[C@@]2(C(=O)O)C(=C3C=C[C@@H]4[C@@]5(C)CC[C@H](O[C@@H]6OC[C@H](O)[C@H](O)[C@H]6O)[C@@](C)(CO)[C@@H]5CC[C@@]4(C)[C@]3(C)C[C@H]2O)C1 | Not toxic
CC1(C)CC[C@@]23CC[C@]4(C)[C@@](OC2=O)([C@@H]3C1)[C@H]1O[C@H]1[C@@H]1[C@@]2(C)CC[C@H](O[C@@H]3OC[C@H](O)[C@H](O)[C@H]3O[C@@H]3O[C@H](CO)[C@@H](O)[C@H](O)[C@H]3O)[C@@](C)(CO)[C@@H]2CC[C@]14C | Not toxic
C[C@@H]1O[C@@H](O[C@H]2[C@H](O)[C@@H](O)[C@H](OC[C@H]3O[C@@H](OC(=O)[C@]45CCC(C)(C)C[C@H]4C4=CC[C@@H]6[C@@]7(C)CC[C@H](O)[C@@](C)(CO)[C@@H]7CC[C@@]6(C)[C@]4(C)CC5)[C@H](O)[C@@H](O)[C@@H]3O)O[C@@H]2CO)[C@H](O)[C@H](O)[C@H]1O | Not toxic
CC1(C)CC[C@]2(C(=O)O[C@@H]3O[C@H](CO)[C@@H](O)[C@H](O)[C@H]3O)[C@H](O)C[C@]3(C)C(=CC[C@@H]4[C@@]5(C)CC[C@H](O[C@@H]6OC[C@H](O)[C@H](O)[C@H]6O)[C@@](C)(CO)[C@@H]5CC[C@]43C)[C@@H]2C1 | Not toxic
CC1(C)CC[C@]2(C(=O)O)[C@H](O)C[C@]3(C)C(=CC[C@@H]4[C@@]5(C)CC[C@H](O[C@@H]6OC[C@H](O)[C@H](O)[C@H]6O[C@@H]6O[C@H](CO)[C@@H](O)[C@H](O)[C@H]6O)[C@@](C)(CO)[C@@H]5CC[C@]43C)[C@@H]2C1 | Not toxic
C[C@@H]1O[C@@H](O[C@H]2[C@H](O)[C@@H](O)[C@H](OC[C@H]3O[C@@H](OC(=O)[C@]45CCC(C)(C)C[C@H]4C4=CC[C@@H]6[C@@]7(C)CC[C@H](O[C@@H]8OC[C@H](O)[C@H](O)[C@H]8O[C@@H]8O[C@H](CO)[C@@H](O)[C@H](O)[C@H]8O)C(C)(C)[C@@H]7CC[C@@]6(C)[C@]4(C)CC5)[C@H](O)[C@@H](O)[C@@H]3O)O[C@@H]2CO)[C@H](O)[C@H](O)[C@H]1O | Not toxic
C[C@@H]1O[C@@H](O[C@H]2[C@H](O)[C@@H](O)[C@H](OC[C@H]3O[C@@H](OC(=O)[C@]45CCC(C)(C)C[C@H]4C4=CC[C@@H]6[C@@]7(C)CC[C@H](O[C@@H]8OC[C@H](O)[C@H](O)[C@H]8O[C@@H]8O[C@H](CO)[C@@H](O)[C@H](O)[C@H]8O)[C@@](C)(CO)[C@@H]7CC[C@@]6(C)[C@]4(C)CC5)[C@H](O)[C@@H](O)[C@@H]3O)O[C@@H]2CO)[C@H](O)[C@H](O)[C@H]1O | Not toxic
CC1(C)CC[C@]2(C(=O)O)[C@H](O)C[C@]3(C)C(=CC[C@@H]4[C@@]5(C)CC[C@H](O[C@@H]6OC[C@H](O)[C@H](O)[C@H]6O)[C@@](C)(C=O)[C@@H]5CC[C@]43C)[C@@H]2C1 | Not toxic
CC1(C)CC[C@]2(C(=O)O)[C@H](O)C[C@]3(C)C(=CC[C@@H]4[C@@]5(C)CC[C@H](O[C@@H]6OC[C@H](O)[C@H](O)[C@H]6O)[C@@](C)(CO)[C@@H]5CC[C@]43C)[C@@H]2C1 | Not toxic
C[C@H]1[C@@H]2C3CC[C@@H]4[C@@]5(C)CC[C@H](O[C@@H]6OC[C@H](O)[C@H](O)[C@H]6O[C@@H]6O[C@H](CO)[C@@H](O)[C@H](O)[C@H]6O)C(C)(C)[C@@H]5CC[C@@]4(C)[C@]3(C)CC[C@@]2(C(=O)O)CC[C@@]1(C)O (stereo partly drawn) | Not toxic
